# Laboratory results: ChEMBL document CHEMBL5149984, “Discovery of HN37 as a Potent and Chemically Stable Antiepileptic Drug Candidate” (J Med Chem, 2021)
# Legend:
# [1] = Volume of distribution at steady state in Kunming mouse plasma at 2 mg/kg, iv measured upto 24 hrs by LC-MS/MS method; format: ADME, organism-based; conditions: in vivo
# Outline: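 Male KM mice (18–24 g), fasted 12 h before and 2 h after dosing, n = 3 per time point. Oral dose in 5% DMSO/5% Tween 80/90% saline; i.v. dose is that formulation diluted in saline with 1% Tween 80. Blood sampled 0.25–24 h after oral dosing, 0.083–24 h after i.v.; whole brain taken after oral dosing. Acetonitrile extraction with internal standard, LC-MS/MS.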
# [2] = molecular target: T1, Potassium voltage-gated channel subfamily KQT member 4 (Homo sapiens) (UniProt P56696); experiment: Agonist activity at human KCNQ4 channel expressed in CHO cells assessed as amplitude change of outward current at 10 uM by patch clamp method; format: cell-based; conditions: filed as agonist
# T1 sequence (whole entry): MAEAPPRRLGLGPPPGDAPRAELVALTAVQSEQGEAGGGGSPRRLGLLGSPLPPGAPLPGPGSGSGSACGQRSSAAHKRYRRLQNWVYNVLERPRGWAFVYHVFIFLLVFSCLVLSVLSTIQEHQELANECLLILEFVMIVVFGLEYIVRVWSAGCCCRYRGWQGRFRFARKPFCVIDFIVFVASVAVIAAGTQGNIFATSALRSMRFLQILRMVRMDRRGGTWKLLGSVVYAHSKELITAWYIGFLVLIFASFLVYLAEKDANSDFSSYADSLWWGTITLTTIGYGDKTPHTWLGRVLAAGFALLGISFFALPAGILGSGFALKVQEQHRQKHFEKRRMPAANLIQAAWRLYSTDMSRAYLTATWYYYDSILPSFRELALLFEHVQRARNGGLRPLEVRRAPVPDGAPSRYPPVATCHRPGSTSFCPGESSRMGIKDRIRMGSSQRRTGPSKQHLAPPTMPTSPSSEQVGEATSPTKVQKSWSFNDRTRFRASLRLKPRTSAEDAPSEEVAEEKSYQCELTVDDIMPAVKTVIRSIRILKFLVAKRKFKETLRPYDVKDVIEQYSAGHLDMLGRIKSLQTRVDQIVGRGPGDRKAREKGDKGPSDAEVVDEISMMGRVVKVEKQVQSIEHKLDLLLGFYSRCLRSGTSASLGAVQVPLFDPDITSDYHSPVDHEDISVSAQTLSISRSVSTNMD
# Outline: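 Whole-cell patch clamp at room temperature on CHO cells (DMEM/F12, 10% FBS) transiently co-transfected with EGFP and hKCNQ1, rKCNQ2, rKCNQ3 A278T, hKCNQ4 or hKCNQ5; KCNQ2/3 at 1:1 cDNA ratio. Pipette solution 145 mM KCl, 5 mM MgATP, pH 7.3; bath 140 mM NaCl, 5 mM KCl, pH 7.4, under perfusion. V1/2 from Boltzmann fits; I/I0 is current amplitude with versus without compound; n = 4−6.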
Structure (SMILES),Vdss [1],Activity [2]
C#CCN(Cc1ccc(F)cc1)c1cc(C)c(NC(=O)OC)c(C)c1,2.89 L/kg,
CCOC(=O)Nc1ccc(NCc2ccc(F)cc2)cc1N [EZOGABINE],,2.85
